Measurements published in ChEMBL document CHEMBL1240476, “Synthesis and antiproliferative activity of indolizinophthalazine-5,12-dione derivatives, DNA topoisomerase IB inhibitors” (Eur J Med Chem, 2010).

Assays:
[1] = Cytotoxicity against human MCF7/ADR cells after 48 hrs by MTT assay; assay type: functional, cell-based; settings: NCI/ADR-RES
[2] = Cytotoxicity against human GLC82 cells after 48 hrs by MTT assay; assay type: functional, cell-based; settings: GLC82, 48 h
MCF7 = test: Cytotoxicity against human MCF7 cells after 48 hrs by MTT assay; assay type: functional, cell-based; settings: MCF7, 48 h
NCI-H460 = test: Cytotoxicity against human NCI-H460 cells after 48 hrs by MTT assay; assay type: functional, cell-based; settings: NCI-H460, 48 h
[3] = Inhibition of topoisomerase 1B-mediated relaxation of supercoiled pBR322 DNA at 1 uM after 30 mins by agarose gel electrophoresis
Method in brief: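 TOP1 relaxation of supercoiled DNA was run with enzyme, DNA and serially diluted drug (1 to 125). Controls were DNA without enzyme or drug, and DNA plus enzyme without drug. Supercoiled and relaxed DNA bands were resolved by gel and compared.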

[4] = Inhibition of topoisomerase 1B-mediated relaxation of supercoiled pBR322 DNA at 125 uM after 30 mins by agarose gel electrophoresis
Method in brief: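 TOP1-mediated relaxation of supercoiled DNA: enzyme and DNA incubated with serially diluted compound, 1 to 125 across four lanes. Controls were DNA without enzyme or drug, and DNA plus enzyme without drug. Read-out was the supercoiled versus relaxed DNA bands, scored as percent inhibition of TOP1 catalytic activity.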

COC(=O)c1c2c(n3ccccc13)C(=O)c1cnncc1C2=O
IC50 [1]: 17 µM | IC50 [2]: 13.7 µM | IC50 (MCF7): 23.7 µM | IC50 (NCI-H460): 9.94 µM

CCOC(=O)c1c2c(n3cc(C)ccc13)C(=O)c1cnncc1C2=O
IC50 [1]: 18.7 µM | IC50 [2]: 9.87 µM | IC50 (MCF7): 12.2 µM | IC50 (NCI-H460): 11.1 µM

N#Cc1c2c(n3ccccc13)C(=O)c1cnncc1C2=O
IC50 [1]: 0.81 µM | IC50 [2]: 1.13 µM | inhibition [3]: 23% | inhibition [4]: 100% | IC50 (MCF7): 1.09 µM | IC50 (NCI-H460): 9.32 µM

CC(=O)c1c2c(n3cccc(F)c13)C(=O)c1cnncc1C2=O
IC50 [1]: 13.2 µM | IC50 [2]: 1.85 µM | IC50 (MCF7): 10.7 µM | IC50 (NCI-H460): 10.6 µM

CCOC(=O)c1c2c(n3cccc(Cl)c13)C(=O)c1cnncc1C2=O
IC50 [1]: 1.6 µM | IC50 [2]: 1.09 µM | IC50 (MCF7): 1.2 µM | IC50 (NCI-H460): 1.44 µM

Cc1c2c(n3ccccc13)C(=O)c1cnncc1C2=O
IC50 [1]: 14.1 µM | IC50 [2]: 1.92 µM | IC50 (MCF7): 1.67 µM | IC50 (NCI-H460): 1.21 µM

CC[C@@]1(O)C(=O)OCc2c1cc1n(c2=O)Cc2cc3ccccc3nc2-1 [CAMPTOTHECIN]
IC50 [2]: > 25 µM | inhibition [4]: 73% | IC50 (NCI-H460): > 25 µM

O=C1c2cnncc2C(=O)c2c1cc1ccccn21
IC50 [1]: 11.7 µM | IC50 [2]: 10.8 µM | IC50 (MCF7): 14.7 µM | IC50 (NCI-H460): 11.4 µM

CCOC(=O)c1c2c(n3cccc(C)c13)C(=O)c1cnncc1C2=O
IC50 [1]: 1.55 µM | IC50 [2]: 10.3 µM | IC50 (MCF7): 1.22 µM | IC50 (NCI-H460): 1.18 µM

CCOC(=O)c1c2c(n3ccccc13)C(=O)c1cnncc1C2=O
IC50 [1]: > 25 µM | IC50 [2]: > 25 µM | IC50 (MCF7): > 25 µM | IC50 (NCI-H460): > 25 µM

CCOC(=O)c1c2c(n3cccc(O)c13)C(=O)c1cnncc1C2=O
IC50 [1]: > 25 µM | IC50 [2]: 11.6 µM | IC50 (MCF7): 20.8 µM | IC50 (NCI-H460): 23.5 µM

CC(=O)c1c2c(n3ccccc13)C(=O)c1cnncc1C2=O
IC50 [1]: 11.2 µM | IC50 [2]: 24.7 µM | IC50 (NCI-H460): 21.3 µM
